The values that follow come from ChEMBL document CHEMBL3091314, “Synthesis, cytotoxic evaluation and molecular docking study of 2-alkylthio-4-(2,3,4-trimethoxyphenyl)-5-aryl-thiazoles as tubulin polymerization inhibitors” (Bioorg Med Chem, 2013).

The species entered for one data set is Ovis aries. Kind of data set: Inhibition of sheep brain tubulin polymerization at 10 uM after 15 mins. The gist of the method: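 Purified tubulin (12 µM) preincubated 15 min with compound at 10 µM final in PEM buffer (100 mM PIPES pH 6.9, 1 mM MgSO4, 1 mM EGTA), then cooled to 0 °C. GTP added to 1 mM final; assembly started by warming from 0 to 37 °C and followed by absorbance at 350 nm. Duplicate experiments; CA-4 as positive control.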

For data set [1], the system named is NIH3T3. Kind of data set: Cell cycle arrest in mouse NIH/3T3 cells assessed as accumulation at S phase at 50 uM after 24 hrs using propidium iodide staining by flow cytometric analysis (reference value: 24.39%). Type of data set: cell-based. The note with it: nih3t3, 24 h. The gist of the method: (§1)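 NIH-3T3 cells treated with 25 or 50 µM for 24 h. Collected by centrifugation, fixed in 75% ethanol at 4 °C for 0.5 h, then resuspended in PBS with 0.1% Triton X-100, 10 µg/mL propidium iodide and 100 µg/mL RNase A at 37 °C for 0.5 h. DNA content read on a FACSCalibur flow cytometer. CA-4 (0.05 µM) served as positive control.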

Data set [2] has as its system NIH3T3. Kind of data set: Cell cycle arrest in mouse NIH/3T3 cells assessed as accumulation at G2/M phase at 50 uM after 24 hrs using propidium iodide staining by flow cytometric analysis (reference value: 35.70%). Type of data set: cell-based. The note with it: nih3t3, 24 h. In outline: as §1
For orientation: Flow cytometry measures light scatter and fluorescence of single cells or particles in a stream.

Data set [3] concerns NIH3T3. The data set can be described thus: Cell cycle arrest in mouse NIH/3T3 cells assessed as accumulation at G0/G1 phase at 50 uM after 24 hrs using propidium iodide staining by flow cytometric analysis (reference value: 39.91%). Type of data set: cell-based. The note with it: nih3t3, 24 h. In outline: as §1
For data set [4], the system named is NIH3T3. Kind of data set: Cell cycle arrest in mouse NIH/3T3 cells assessed as accumulation at S phase at 25 uM after 24 hrs using propidium iodide staining by flow cytometric analysis (reference value: 24.39%). The class given is cell-based. To be noted: nih3t3, 24 h. The gist of the method: as §1
Data set [5] has as its system NIH3T3. The data set can be described thus: Cell cycle arrest in mouse NIH/3T3 cells assessed as accumulation at G2/M phase at 25 uM after 24 hrs using propidium iodide staining by flow cytometric analysis (reference value: 35.70%). The class given is cell-based. To be noted: nih3t3, 24 h. The gist of the method:
as §1

The test system of data set [6] is NIH3T3. Kind of data set: Cell cycle arrest in mouse NIH/3T3 cells assessed as accumulation at G0/G1 phase at 25 uM after 24 hrs using propidium iodide staining by flow cytometric analysis (reference value: 39.91%). The class given is cell-based. The note with it: nih3t3, 24 h. In outline:
as §1

For data set [7], the system named is NIH3T3. Kind of data set: Cytotoxicity against mouse NIH/3T3 cells after 48 hrs by MTT assay. The class given is cell-based. The note with it: NIH3T3, 48 h. The gist of the method:
(§2)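 Cells grown in RPMI-1640 with 10% heat-inactivated FBS, penicillin and streptomycin, seeded at 8000–10,000 viable cells/well and left 48 h to attach. Exposed to 0.001–100 µM compound (DMSO final <0.1%) for 24 or 48 h depending on cell line. MTT (5 mg/ml in PBS) added for 4 h at 37 °C, formazan dissolved in DMSO, absorbance read at 550 nm against 690 nm. Triplicates; IC50 by nonlinear regression, mean ± SD.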
On the technique in general: Tetrazolium assays rely on reduction of a dye to a coloured formazan, in cell work by metabolically active cells.

A further data set deals with AGS. Kind of data set: Cytotoxicity against human AGS cells after 48 hrs by MTT assay. Type of data set: functional, cell-based. The gist of the method:
as §2

In a further data set the test system is MCF7. The data set can be described thus: Cytotoxicity against human MCF7 cells after 48 hrs by MTT assay. The class given is functional, cell-based. The note with it: MCF7, 48 h. In outline:
as §2

In the next data set the test system is HT-29. Kind of data set: Cytotoxicity against human HT-29 cells after 48 hrs by MTT assay. Type of data set: functional, cell-based. The note with it: HT-29, 48 h. The gist of the method:
as §2

What is called IC50 is the point on the concentration scale where inhibition reaches its midpoint. Lower therefore signals inhibition by little substance.

The source made the active and inactive calls. No cut-off for these calls is given here. Where only a bound is given, the exact number is not on record here.

Regarding `COc1ccc(-c2nc(SCc3ccccc3)sc2-c2ccc(Cl)cc2)c(OC)c1OC`, in the data set listed under Ovis aries, the “tubulin polymerization inhibition (active/inactive)” value was “Active”. Also, the Activity with NIH3T3 [1] is listed as 26.67%; in the data set with NIH3T3 [2] it was 57.41%; in the data set with NIH3T3 [3], 15.92%; in the data set with NIH3T3 [4], 28.12%; with NIH3T3 [5], 37.64%; with NIH3T3 [6], 34.24%. For the same compound, the IC50 with NIH3T3 [7] was 20.5 µM; with AGS, 15.8 µM; in the data set on MCF7 it was 12.6 µM; in the data set on HT-29, 8.9 µM.
For `COc1ccc(-c2nc(SCc3ccccc3)sc2-c2ccc([N+](=O)[O-])cc2)c(OC)c1OC`, the “tubulin polymerization inhibition (active/inactive)” value in the data set filed under Ovis aries is “Active”. The IC50 came out at 16.3 µM in the data set on NIH3T3 [7], 13.8 µM with AGS, 11 µM in the data set on MCF7 and 33.8 µM in the data set on HT-29.
As for `COc1ccc(-c2nc(SCc3ccccc3)sc2-c2ccccc2)c(OC)c1OC`, the IC50 turned out to be 56.5 µM in the data set with NIH3T3 [7], 38.5 µM in the data set on AGS, 27.3 µM with MCF7 and 46 µM with HT-29.
`COc1ccc(-c2nc(SC)sc2-c2ccc(Cl)cc2)c(OC)c1OC`: the IC50 was 95.7 µM in the data set on NIH3T3 [7], greater than 100 µM with AGS and greater than 100 µM in the data set with HT-29.
Regarding `COc1ccc(-c2nc(SC)sc2-c2ccc([N+](=O)[O-])cc2)c(OC)c1OC`, the figures for the IC50 in the data set with NIH3T3 [7], with AGS and in the data set with HT-29 were greater than 100 µM, greater than 100 µM and 45.3 µM, respectively.
Consider `COc1ccc(-c2nc(SC)sc2-c2ccc(F)cc2)c(OC)c1OC`, for which the IC50 with NIH3T3 [7] was 42.1 µM; in the data set on AGS, 97.8 µM; in the data set with HT-29, 80.3 µM.
For `COc1ccc(/C=C\c2cc(OC)c(OC)c(OC)c2)cc1O` [COMBRETASTATIN A4], the “tubulin polymerization inhibition (active/inactive)” value in the data set filed under Ovis aries is “Active”. Moreover, the IC50 came to 0.097 µM with NIH3T3 [7], 0.064 µM in the data set with AGS, 0.67 µM in the data set on MCF7 and 1.58 µM in the data set with HT-29.
Turning to `COc1ccc(-c2nc(SC)sc2-c2ccccc2)c(OC)c1OC`, the values for the IC50 in the data set with NIH3T3 [7], with AGS and with HT-29 were 22.1 µM, 27.2 µM and 77.9 µM, respectively.
As for `COc1ccc(-c2nc(SCc3ccccc3)sc2-c2ccc(F)cc2)c(OC)c1OC`, the “tubulin polymerization inhibition (active/inactive)” value in the data set listed under Ovis aries was “Active”. Further, the IC50 is 41.5 µM in the data set on NIH3T3 [7], 18.1 µM in the data set with AGS, 18.5 µM in the data set with MCF7 and 18.5 µM in the data set with HT-29.
